In PubChem BioAssay AID573 (SRMLSC, 2007):
Screen size: about 65,000 compounds; about 1,400 (2.2%) were called active.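 How the source made its calls: active means growth inhibition at or above a cutoff equal to the mean over every tested compound plus 3 SD (cut at about 60% in these data); inactive means the rest.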 The sample as a whole holds a higher share of actives than the screen did.

Assay: E. coli ΔtolC antibacterial growth inhibition – strain BW25113 ΔtolC::kan, 384-well, primary screen (AID 573)
Settings: E. coli BW25113 tolC mutant growth, OD615; stronger effect = higher value; screened at 10 µM (by protocol)
Summary of the method: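 Test system: E. coli BW25113 ΔtolC::kan bacteria | Medium: Kanamycin-containing LB broth (50 µg/mL) | Dosing: One dose of 10 µM final | Times: 20 h incubation with compound, 37 °C | Detection: Optical density read at 615 nm | Read-out basis: Percent growth inhibition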

| SMILES | growth inhibition |
| --- | --- |
| CCOC(=O)C1CCN(C(=O)c2oc3ccc(S(=O)(=O)N4CCCCCC4)cc3c2C)CC1 | 77.3% (active) |
| Clc1ccccc1CSc1nnc(-c2ccco2)c(-c2ccco2)n1 | 9.86% (inactive) |
| CCN=C1SC(CC(=O)Nc2ccc(C)cc2)C(=O)N1CC (stereo not drawn) | -9.63% (inactive) |
| COc1c(Br)cc2c(C)c(C(=O)N3CCOCC3)oc2c1Br | 0.15% (inactive) |
| Cn1c(=O)[nH]c(=O)c2c1nc(NCCCn1ccnc1)n2Cc1cccc(Br)c1 | -18.6% (inactive) |
| c1csc(-c2nc(-c3ccncc3)no2)c1 | 1.08% (inactive) |
| COc1ccc(-c2cc(C(F)(F)F)nc(SCCC(=O)NCc3ccco3)n2)cc1 | -9.96% (inactive) |
| C=CCSc1nc2c(c(=O)[nH]1)C(C(C)C)C(C#N)=C(N)O2 (stereo not drawn) | 0.15% (inactive) |
| c1ccc(Nc2nc(-c3ccncc3)cs2)nc1 | -16.7% (inactive) |
| COC(=O)c1cc(C(=O)CSc2nc(C)cc(C)n2)ccc1O | 68% (active) |
| Cc1ccc2c(c1)c1ncnc(N3CCc4ccccc4C3)c1n2C | 21.5% (inactive) |
| Cc1cc(C)c(C#N)c(SCS(=O)c2ccc(C(C)(C)C)cc2)n1 (stereo not drawn) | 70.6% (active) |
| CCCc1cc(=O)[nH]c(SCc2ccc(C#N)cc2)n1 | 14.9% (inactive) |
| COc1ccc(OC)c2c(N)c(C#N)c(C(F)(F)C(F)(F)F)nc12 | 2.98% (inactive) |
| CCOC(=O)N1CCN(S(=O)(=O)c2ccc(C(=O)Nc3ccc(F)cc3F)cc2)CC1 | -4.51% (inactive) |
| Cc1cc(Nc2ccccc2)n(C(=O)c2ccc(N)cc2)n1 | 25.2% (inactive) |
| COc1ccc(-n2c(SCC(=O)OC(C)C)nnc2-c2ccccn2)cc1 | 4.58% (inactive) |
| O=S(=O)(c1ccc(F)cc1)N1CCN(Cc2ccccc2C(F)(F)F)CC1 | 38.3% (inactive) |
| Cc1cc(=O)[nH]c(=S)[nH]1 | -13.2% (inactive) |
| COC(=O)c1sc(=S)n(-c2ccccc2)c1N | -12.6% (inactive) |
| CCc1nnc(NC(=O)C2CCCN2S(=O)(=O)c2ccccc2)s1 (stereo not drawn) | 3.73% (inactive) |
| CCOC(=O)C1=C(C)NC(C)=C(C(=O)OCC)C1C1=COCCO1 | 5.25% (inactive) |
| COc1ccccc1-c1c(C)nn2c(C)c(C(C)=O)cnc12 | 15.8% (inactive) |
| CCn1cc(C(=O)NCc2ccc3c(c2)OCO3)c2cc(OC)c(OC)cc2c1=O | -12.7% (inactive) |
| CC(C)C(=O)N1CCN(c2nc(-c3ccccc3)c3c(c2C#N)CC(C)(C)OC3)CC1 | 4.78% (inactive) |

| SMILES | growth inhibition |
| --- | --- |
| COc1cccc(N(C(=O)c2ccn[nH]2)C2(C(=O)Nc3c(C)cccc3C)CCCCC2)c1 | 30.5% (inactive) |
| CC(=O)N1C(=O)C2(Nc3ccccc3N2)c2ccccc21 | -14% (inactive) |
| COc1ccc(-c2csc(N3CCN(Cc4ccc5c(c4)OCO5)CC3)n2)cc1 | 5.4% (inactive) |
| Nc1cc(=O)nc(SCc2ccccc2)n1Cc1ccco1 | 7.07% (inactive) |
| Cc1cccc(NC(=O)CSC(N)=O)c1C | -15.7% (inactive) |
| CCOC(=O)c1ccc(NC(=O)CS(=O)(=O)c2cn(CC)c3ccccc23)cc1 | 12.6% (inactive) |
| O=C(Nc1ccccc1N1CCCCC1)c1ccc2nccnc2c1 | 28.8% (inactive) |
| O=C(NCc1ccco1)c1cc2sccc2n1Cc1ccc(F)cc1 | 56.9% (inactive) |
| O=C1CCCN1CCCNc1ncnc2c1[nH]c1ccccc12 | -26.6% (inactive) |
| Cc1ccc(C)c(S(=O)(=O)n2cnc3ccccc32)c1 | 7.6% (inactive) |
| O=C(Nc1cccc(F)c1)c1ccc(S(=O)(=O)N2CCCC2)cc1 | 8.01% (inactive) |
| CCOC(=O)C1C(=O)C=C(c2ccc(OC)cc2)CC1c1ccco1 (stereo not drawn) | 85.4% (active) |
| Fc1ccccc1C(c1nnnn1Cc1ccc2c(c1)OCO2)N1CCN(Cc2ccccc2)CC1 (stereo not drawn) | 20.4% (inactive) |
| O=C(Nc1ccccc1N1CCN(c2ccccc2)CC1)c1cccc(F)c1 | 17.8% (inactive) |
| COCCn1c(C)cc(C(=O)CSc2ncnc3sc4c(c23)CCC4)c1C | 0.17% (inactive) |
| CCCC(C(=O)N1CCOCC1)N1C(=O)C2C3C=CC(C3)C2C1=O (stereo not drawn) | -13.1% (inactive) |
| O=C(Nc1ccc(-c2nnc(-c3ccccc3)o2)cc1)c1ccc(Br)o1 | -0.33% (inactive) |
| CN(C)[C@@H]1C(=O)C(C(N)=O)=C(O)[C@@]2(O)C(=O)C3=C(O)c4c(O)ccc(Cl)c4[C@@H](O)[C@H]3C[C@@H]12 | 100% (active) |
| O=C1CSC(c2cccc(F)c2)N1c1ccccc1F (stereo not drawn) | 9.21% (inactive) |
| Cc1oc(C)c(C(=O)NCCCC(=O)O)c1C(=O)NCCCC(=O)O | -20.2% (inactive) |
| O=c1c(-c2ccccc2)coc2c(CN3CCOCC3)c(O)ccc12 | -9.34% (inactive) |
| COCC(C)n1c(SCc2ccc(C(=O)OC)o2)nc2ccccc2c1=O (stereo not drawn) | 33.1% (inactive) |
| CCCC(=O)Nc1c(O)c2ccccc2[nH]c1=O | -32.1% (inactive) |
| CCOC(=O)c1c(CN2CCOCC2)n(-c2ccccc2)c2ccc(O)cc12 | 65.2% (active) |
| CCOC(=O)c1c(-n2cnnn2)sc(C)c1C | 1.46% (inactive) |

| SMILES | growth inhibition |
| --- | --- |
| CC(C)c1ccc(N2CC(C(=O)Nc3nccs3)CC2=O)cc1 (stereo not drawn) | 9.63% (inactive) |
| CCCC(=O)N1c2ccccc2NC2=C(C(=O)CCC2)C1c1ccc(F)cc1 (stereo not drawn) | 55.5% (inactive) |
| Cc1cc(C)c(C#N)c(SCc2[nH]nc3c2C(c2ccccc2)C(C#N)=C(N)O3)n1 (stereo not drawn) | 18.3% (inactive) |
| CCOc1ccccc1Oc1cn[nH]c1-c1ccc(OC)cc1O | 98.2% (active) |
| COC(=O)CSc1nc(C2CC2)nc2ccccc12 | 15.2% (inactive) |
| Cc1ccc(OCc2nc(C#N)c(N3CCCC3)o2)cc1 | 5.67% (inactive) |
| CC1(c2ccccc2Cl)NC(=O)N(CC(=O)NC(=O)NCc2ccco2)C1=O (stereo not drawn) | -3.76% (inactive) |
| COc1ccc(CCNS(=O)(=O)c2ccc(F)cc2)cc1OC | -5.35% (inactive) |
| Cc1nc(SC(C)C)[nH]c(=O)c1Cc1ccccc1 | 0% (inactive) |
| CCCCCn1c(SCCC(C)C)nc2c1c(=O)[nH]c(=O)n2C | 64.3% (active) |
| CCOc1ccc(CC(=O)Nc2ccc(S(=O)(=O)Nc3cc(C)on3)cc2)cc1OCC | 4.16% (inactive) |
| COc1cc2ccccc2cc1C(=O)Nc1ccc(S(=O)(=O)Nc2cc(C)on2)cc1 | 78.6% (active) |
| COc1ccccc1N1CCN(C(=O)CN(Cc2ccc(Cl)cc2)S(C)(=O)=O)CC1 | 25.9% (inactive) |
| CCOC(=O)N1CCC(NC(=O)Cn2cc3c(n2)CCCCC3)CC1 | -12.2% (inactive) |
| COc1cc(C2C(C(=O)c3ccc(C)o3)=C(O)C(=O)N2CCc2ccccc2)ccc1O (stereo not drawn) | 5.33% (inactive) |
| COc1cccc(Nc2nnc(SCC(=O)N3CC(C)OC(C)C3)s2)c1 (stereo not drawn) | 8.6% (inactive) |
| COc1ccc(CC(=O)Nc2ccc(-c3nnc(-c4ccccc4)o3)cc2)cc1 | -6.58% (inactive) |
| C=C(C)COc1ccc(-c2n[nH]c(C)c2-c2ccccc2)c(O)c1 | 95.4% (active) |
| CC(=O)Nc1ccc(-c2nn3c(C)nnc3s2)cc1C | -9.56% (inactive) |
| N#Cc1nc(-c2ccc(OCc3ccccc3)cc2)oc1NCCCN1CCOCC1 | 96.3% (active) |
| Cc1cc(C)nc(N2CCN(c3ncnc4c3oc3ccccc34)CC2)n1 | -15.7% (inactive) |
| CCN(CC(=O)NC(C)C)C(=O)CCNC(=O)c1ccc(Cl)cc1 | -4.01% (inactive) |
| O=C(NCCCN1CCCCCC1)C1CC(=O)N(C2CCCC2)C1 (stereo not drawn) | -11.7% (inactive) |
| CC(=O)c1c(C)n([O-])c2ccccc2[n+]1=O | 97.5% (active) |
| COc1ccccc1Nc1ncnc2c1oc1ccccc12 | -1.75% (inactive) |

| SMILES | growth inhibition |
| --- | --- |
| N#Cc1c(N)n(CCOC(=O)c2ccc(Cl)cc2)c2nc3ccccc3nc12 | 5% (inactive) |
| O=C(O)c1ccc(NS(=O)(=O)c2cccc3nsnc23)cc1 | -25% (inactive) |
| COc1ccc(N2CC(C)Cn3c2nc2c3c(=O)n(Cc3ccccc3F)c(=O)n2C)c(OC)c1 (stereo not drawn) | 13.4% (inactive) |
| CCN1CCCC1CNc1ncnc2c1[nH]c1ccc(F)cc12 (stereo not drawn) | 3.38% (inactive) |
| O=C(Nc1ccc(Cl)cn1)c1cnn2cccnc12 | -3.45% (inactive) |
| O=C(Nc1ccc(Cl)cn1)Nc1cccs1 | 6.13% (inactive) |
| CCN(CC)S(=O)(=O)c1cccc(C(=O)Nc2ccccc2)c1 | 38.8% (inactive) |
| CCC(Oc1ccccc1)C(=O)NCc1cccnc1 (stereo not drawn) | -6.02% (inactive) |
| O=C(CCCN1C(=O)CSc2ncccc21)N1CCN(c2cccc(C(F)(F)F)c2)CC1 | 17.9% (inactive) |
| CCOC(=O)C1Cn2c(nc3c(c2=O)C(C)(CC)Cc2ccccc2-3)S1 (stereo not drawn) | 67.9% (active) |
| CCCCC(=O)N(c1ccc(OC)cc1)C1C=CS(=O)(=O)C1 (stereo not drawn) | -9.87% (inactive) |
| CCCc1cc(=O)n2[nH]c(SCc3ccccc3)nc2n1 | 11.2% (inactive) |
| CC1CCCCN1S(=O)(=O)c1ccc(C(=O)Nc2nnc(-c3cccs3)o2)cc1 (stereo not drawn) | 99.1% (active) |
| COC(=O)CNS(=O)(=O)c1ccc(Cc2ccc(S(=O)(=O)NCC(=O)OC)cc2)cc1 | 69.7% (active) |
| COC(=O)CSC1=C(C#N)C(c2ccccc2OC)C(C(=O)OC)C(=O)N1 (stereo not drawn) | -1.55% (inactive) |
| O=C(CSc1nnc(-c2ccco2)n1Cc1ccccc1)NC(=O)NCc1ccco1 | 12.2% (inactive) |
| CCCOc1ccc2c3c(c(=O)oc2c1OCCC)CCC3 | 73% (active) |
| COc1ccc2c(c1)CCc1c(C(=O)Nc3c(C)n(C)n(-c4ccccc4)c3=O)noc1-2 | -4.64% (inactive) |
| CCOC(=O)C1CCN(C(=O)C2CCN(S(=O)(=O)N3CCCC3)CC2)CC1 | -4.22% (inactive) |
| C=C(C)COc1ccc(-c2n[nH]c(C)c2-c2ccccc2OC)c(O)c1 | 88.4% (active) |
| Cc1nc2c(c(=O)n1Cc1ccco1)c1nc3ccccc3nc1n2Cc1ccccc1 | 14.7% (inactive) |
| CCOCC(=O)Nc1sc2c(c1C(=O)OCC)CCCC2 | 42.8% (inactive) |
| Cc1c(C(=O)N2CCOCC2)[nH]c2ccc(OCc3ccccc3)cc12 | 1.84% (inactive) |
